From ChEMBL document CHEMBL2203081 (Bioorg Med Chem Lett, 2012)
Activity calls are given as the source filed them. The rule behind the calls is not given here.

What was measured:
[1] = target: Death-associated protein kinase 1 (Homo sapiens) (UniProt P53355); test: Inhibition of DAPK1 assessed as residual activity at 10 uM relative to control
In short: (§1)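 Competition kinase-binding assay (KINOMEscan) across a non-redundant panel of 329 kinases beyond the radiometric panel; residual binding expressed relative to control.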

[2] = target: Casein kinase I isoform alpha-like (Homo sapiens) (UniProt Q8N752); test: Inhibition of CSNK1A1L assessed as residual activity at 10 uM relative to control; in short: as §1
[3] = target: Dual specificity protein kinase CLK4 (Homo sapiens) (UniProt Q9HAZ1); test: Inhibition of CLK4 assessed as residual activity at 10 uM relative to control; in short: as §1
[4] = target: Cyclin-dependent kinase 5 (Homo sapiens) (UniProt Q00535); test: Inhibition of CDK5 assessed as residual activity at 10 uM relative to control
Chain of Cyclin-dependent kinase 5 (Homo sapiens) (Q00535 whole entry, looked up): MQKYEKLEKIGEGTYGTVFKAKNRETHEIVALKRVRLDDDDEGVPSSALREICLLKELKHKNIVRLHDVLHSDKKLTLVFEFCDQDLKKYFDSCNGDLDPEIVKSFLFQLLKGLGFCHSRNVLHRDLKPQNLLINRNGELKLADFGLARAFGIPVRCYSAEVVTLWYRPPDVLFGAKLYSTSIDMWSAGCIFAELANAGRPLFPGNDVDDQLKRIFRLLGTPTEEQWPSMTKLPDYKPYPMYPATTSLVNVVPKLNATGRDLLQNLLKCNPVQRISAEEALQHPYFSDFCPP

[5] = target: Cyclin-dependent kinase 11A (Homo sapiens) (UniProt Q9UQ88); test: Inhibition of CDC2L2 assessed as residual activity at 10 uM relative to control
[6] = target: Mitogen-activated protein kinase kinase kinase 9 (Homo sapiens) (UniProt P80192); test: Inhibition of MLK1 assessed as residual activity at 1 uM
Chain of Mitogen-activated protein kinase kinase kinase 9 (Homo sapiens) (P80192 whole entry, looked up): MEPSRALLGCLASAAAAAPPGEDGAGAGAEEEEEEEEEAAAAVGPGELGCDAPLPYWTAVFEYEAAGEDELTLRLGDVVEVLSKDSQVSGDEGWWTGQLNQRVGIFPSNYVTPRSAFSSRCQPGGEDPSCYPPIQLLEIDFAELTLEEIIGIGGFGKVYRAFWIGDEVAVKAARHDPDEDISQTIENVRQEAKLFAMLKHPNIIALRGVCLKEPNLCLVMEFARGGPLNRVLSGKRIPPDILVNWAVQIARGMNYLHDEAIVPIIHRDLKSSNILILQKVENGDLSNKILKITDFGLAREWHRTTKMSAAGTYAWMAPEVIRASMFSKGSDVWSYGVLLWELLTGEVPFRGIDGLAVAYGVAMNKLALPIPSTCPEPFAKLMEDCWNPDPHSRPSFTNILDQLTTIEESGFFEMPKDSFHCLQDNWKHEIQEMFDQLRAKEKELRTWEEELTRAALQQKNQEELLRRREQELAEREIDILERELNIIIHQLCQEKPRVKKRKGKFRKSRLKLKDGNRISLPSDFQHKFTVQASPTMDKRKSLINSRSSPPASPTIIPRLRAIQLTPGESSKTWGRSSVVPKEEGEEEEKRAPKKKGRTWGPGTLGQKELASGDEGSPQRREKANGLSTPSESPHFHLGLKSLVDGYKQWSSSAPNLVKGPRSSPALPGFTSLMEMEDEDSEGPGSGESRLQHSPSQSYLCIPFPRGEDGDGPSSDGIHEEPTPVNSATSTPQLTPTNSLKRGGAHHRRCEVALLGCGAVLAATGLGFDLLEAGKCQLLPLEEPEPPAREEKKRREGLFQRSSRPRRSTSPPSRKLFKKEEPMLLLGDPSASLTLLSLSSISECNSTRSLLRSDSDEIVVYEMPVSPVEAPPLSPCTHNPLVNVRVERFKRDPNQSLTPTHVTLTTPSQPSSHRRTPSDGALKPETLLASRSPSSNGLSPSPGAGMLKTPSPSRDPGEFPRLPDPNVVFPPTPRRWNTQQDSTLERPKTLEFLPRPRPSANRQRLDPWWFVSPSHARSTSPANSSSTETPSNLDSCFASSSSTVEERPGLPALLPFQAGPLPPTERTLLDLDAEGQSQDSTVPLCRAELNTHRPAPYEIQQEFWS

[7] = target: Insulin-like growth factor 1 receptor (Homo sapiens) (UniProt P08069); test: Inhibition of IGF-1R assessed as residual activity at 1 uM
In short: (§2)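 Radioactivity-based enzymatic activity assay of the named kinase, run as part of a 131-kinase specificity panel at the National Centre for Protein Kinase Profiling (Dundee). Residual activity was read at the stated single inhibitor concentration.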

[8] = target: Fibroblast growth factor receptor 1 (Homo sapiens) (UniProt P11362); test: Inhibition of FGF-R1 assessed as residual activity at 1 uM; in short: as §2
Chain of Fibroblast growth factor receptor 1 (Homo sapiens) (P11362 22-822 limits assumed): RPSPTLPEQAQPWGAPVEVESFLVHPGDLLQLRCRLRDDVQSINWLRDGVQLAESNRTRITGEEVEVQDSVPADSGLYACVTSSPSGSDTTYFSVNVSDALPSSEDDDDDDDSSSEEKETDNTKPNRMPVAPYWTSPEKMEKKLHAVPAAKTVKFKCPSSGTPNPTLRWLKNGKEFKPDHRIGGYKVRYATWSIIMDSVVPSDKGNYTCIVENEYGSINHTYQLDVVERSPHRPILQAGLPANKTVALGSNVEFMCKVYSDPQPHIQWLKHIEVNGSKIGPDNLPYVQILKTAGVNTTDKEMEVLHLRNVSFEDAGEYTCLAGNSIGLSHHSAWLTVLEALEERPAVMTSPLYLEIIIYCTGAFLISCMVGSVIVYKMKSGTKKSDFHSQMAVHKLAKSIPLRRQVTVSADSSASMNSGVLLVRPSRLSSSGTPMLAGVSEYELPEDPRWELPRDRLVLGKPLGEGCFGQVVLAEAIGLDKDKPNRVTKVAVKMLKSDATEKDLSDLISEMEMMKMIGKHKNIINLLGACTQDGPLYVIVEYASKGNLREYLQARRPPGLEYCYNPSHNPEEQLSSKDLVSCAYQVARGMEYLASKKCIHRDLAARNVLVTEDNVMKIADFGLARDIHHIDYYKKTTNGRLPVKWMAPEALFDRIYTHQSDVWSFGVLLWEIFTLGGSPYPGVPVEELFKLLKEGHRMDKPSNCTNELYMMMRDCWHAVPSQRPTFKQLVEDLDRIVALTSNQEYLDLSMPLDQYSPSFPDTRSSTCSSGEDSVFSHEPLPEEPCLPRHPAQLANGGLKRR

[9] = target: Mitogen-activated protein kinase kinase kinase 4 (Homo sapiens) (UniProt Q9Y6R4); test: Inhibition of MAP3K4 assessed as residual activity at 10 uM relative to control
[10] = system: Mast/stem cell growth factor receptor Kit (Homo sapiens), P10721 [V559D,T670I]; test: Inhibition of KIT V559D,T670I mutant assessed as residual activity at 10 uM relative to control
[11] = target: Ribosomal protein S6 kinase alpha-6 (Homo sapiens) (UniProt Q9UK32); test: Inhibition of RSK4 N-terminal domain 1 assessed as residual activity at 10 uM relative to control
[12] = target: Phosphatidylinositol 4-phosphate 5-kinase type-1 alpha (Homo sapiens) (UniProt Q99755); test: Inhibition of PIP5K1A assessed as residual activity at 10 uM relative to control
[13] = system: Tyrosine-protein kinase ABL1 (Homo sapiens), P00519 [F317I]; test: Inhibition of phosphorylated ABL1 F317I mutant assessed as residual activity at 10 uM relative to control
Chain of Tyrosine-protein kinase ABL1 (Homo sapiens), P00519 [F317I] (P00519 whole entry F317I): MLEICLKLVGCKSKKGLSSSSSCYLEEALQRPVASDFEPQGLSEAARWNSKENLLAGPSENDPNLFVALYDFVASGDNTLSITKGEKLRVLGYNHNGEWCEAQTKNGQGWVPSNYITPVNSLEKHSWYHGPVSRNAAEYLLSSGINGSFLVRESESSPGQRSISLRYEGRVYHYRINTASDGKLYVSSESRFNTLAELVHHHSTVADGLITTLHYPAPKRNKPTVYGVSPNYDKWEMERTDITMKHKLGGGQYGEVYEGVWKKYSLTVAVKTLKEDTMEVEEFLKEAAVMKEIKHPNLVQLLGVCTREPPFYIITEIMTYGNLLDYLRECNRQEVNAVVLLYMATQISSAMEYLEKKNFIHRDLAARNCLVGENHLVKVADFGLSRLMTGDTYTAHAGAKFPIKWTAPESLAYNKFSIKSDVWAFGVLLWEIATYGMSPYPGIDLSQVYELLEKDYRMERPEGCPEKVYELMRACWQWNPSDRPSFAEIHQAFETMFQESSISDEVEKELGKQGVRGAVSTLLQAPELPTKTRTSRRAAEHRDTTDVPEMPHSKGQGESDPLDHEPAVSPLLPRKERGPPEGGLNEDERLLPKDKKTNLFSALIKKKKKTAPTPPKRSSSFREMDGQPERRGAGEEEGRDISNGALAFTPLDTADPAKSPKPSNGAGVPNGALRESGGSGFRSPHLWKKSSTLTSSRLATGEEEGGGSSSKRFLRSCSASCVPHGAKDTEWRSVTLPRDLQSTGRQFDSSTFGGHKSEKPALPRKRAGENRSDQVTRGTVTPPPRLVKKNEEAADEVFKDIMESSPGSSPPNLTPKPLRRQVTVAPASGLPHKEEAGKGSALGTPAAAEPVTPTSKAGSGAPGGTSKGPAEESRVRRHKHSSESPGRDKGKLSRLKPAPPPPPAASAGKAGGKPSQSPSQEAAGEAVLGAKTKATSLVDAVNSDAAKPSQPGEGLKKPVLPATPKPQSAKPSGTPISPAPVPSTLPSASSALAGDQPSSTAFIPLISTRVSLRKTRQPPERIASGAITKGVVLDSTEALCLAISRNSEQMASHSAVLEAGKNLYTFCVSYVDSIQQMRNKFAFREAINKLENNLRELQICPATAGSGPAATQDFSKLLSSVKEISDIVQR

[14] = system: Tyrosine-protein kinase ABL1 (Homo sapiens), P00519 [E255K]; test: Inhibition of phosphorylated ABL1 E255K mutant assessed as residual activity at 10 uM relative to control
Chain of Tyrosine-protein kinase ABL1 (Homo sapiens), P00519 [E255K] (P00519 whole entry E255K): as the sequence (P00519 whole entry F317I) above, with E255K, I317F counted along it

Mus musculus [15] = test: Inhibition of LRRK2 in mouse assessed as inhibition of Ser935 autophosphorylation in kidney at 100 mg/kg, ip by immunoblot method; format: functional, organism-based; design: dose 100 mg/kg
Mus musculus [16] = test: Inhibition of LRRK2 in mouse assessed as inhibition of Ser910 autophosphorylation in kidney at 100 mg/kg, ip by immunoblot method; format: functional, organism-based; design: dose 100 mg/kg
[17] = target: Serine/threonine-protein kinase N2 (Homo sapiens) (UniProt Q16513); test: Inhibition of PRK2 assessed as residual activity at 10 uM
[18] = target: T1, NUAK family SNF1-like kinase 1 (Homo sapiens) (UniProt O60285); test: Inhibition of NUAK1 assessed as residual activity at 10 uM
T1 sequence (whole entry): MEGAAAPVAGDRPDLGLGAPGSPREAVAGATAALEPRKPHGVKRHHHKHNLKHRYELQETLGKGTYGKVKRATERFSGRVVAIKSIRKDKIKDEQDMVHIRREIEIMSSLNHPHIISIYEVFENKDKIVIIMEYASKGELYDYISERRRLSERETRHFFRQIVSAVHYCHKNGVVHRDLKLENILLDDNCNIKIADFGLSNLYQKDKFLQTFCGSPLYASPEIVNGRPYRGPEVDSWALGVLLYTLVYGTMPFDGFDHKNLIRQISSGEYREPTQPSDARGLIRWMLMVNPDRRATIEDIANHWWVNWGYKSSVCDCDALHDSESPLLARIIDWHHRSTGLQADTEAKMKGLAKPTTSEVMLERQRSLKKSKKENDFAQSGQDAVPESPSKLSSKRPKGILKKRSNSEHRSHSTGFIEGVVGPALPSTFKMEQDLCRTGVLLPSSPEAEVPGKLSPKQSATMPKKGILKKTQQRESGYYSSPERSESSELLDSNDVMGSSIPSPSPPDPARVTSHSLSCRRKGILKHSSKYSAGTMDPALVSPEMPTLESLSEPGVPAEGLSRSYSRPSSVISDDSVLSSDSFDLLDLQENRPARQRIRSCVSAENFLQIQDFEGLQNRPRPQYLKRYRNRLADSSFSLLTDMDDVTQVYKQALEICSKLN

[19] = target: Ribosomal protein S6 kinase alpha-5 (Homo sapiens) (UniProt O75582); test: Inhibition of MSK1 assessed as residual activity at 10 uM
Chain of Ribosomal protein S6 kinase alpha-5 (Homo sapiens) (O75582 whole entry, looked up): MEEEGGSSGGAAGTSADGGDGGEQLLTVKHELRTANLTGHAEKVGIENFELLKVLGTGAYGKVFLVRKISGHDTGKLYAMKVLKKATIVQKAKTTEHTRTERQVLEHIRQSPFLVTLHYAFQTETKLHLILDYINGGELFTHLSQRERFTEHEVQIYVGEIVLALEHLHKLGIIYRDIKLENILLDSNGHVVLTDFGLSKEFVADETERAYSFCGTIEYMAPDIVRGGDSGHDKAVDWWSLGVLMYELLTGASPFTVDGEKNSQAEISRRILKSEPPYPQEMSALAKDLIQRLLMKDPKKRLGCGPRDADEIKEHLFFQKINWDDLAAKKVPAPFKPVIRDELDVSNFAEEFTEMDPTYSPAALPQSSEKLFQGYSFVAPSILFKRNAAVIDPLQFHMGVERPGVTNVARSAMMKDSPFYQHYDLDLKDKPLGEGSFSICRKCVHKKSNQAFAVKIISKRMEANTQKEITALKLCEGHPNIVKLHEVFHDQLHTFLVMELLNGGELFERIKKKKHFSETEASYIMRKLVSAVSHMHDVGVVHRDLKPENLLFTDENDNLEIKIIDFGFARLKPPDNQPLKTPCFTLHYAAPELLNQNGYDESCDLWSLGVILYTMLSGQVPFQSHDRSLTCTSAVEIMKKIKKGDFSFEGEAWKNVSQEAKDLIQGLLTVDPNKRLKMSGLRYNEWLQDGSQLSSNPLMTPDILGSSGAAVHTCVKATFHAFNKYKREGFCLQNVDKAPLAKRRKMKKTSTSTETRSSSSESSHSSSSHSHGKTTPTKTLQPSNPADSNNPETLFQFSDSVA

[20] = system: Receptor-type tyrosine-protein kinase FLT3 (Homo sapiens), P36888 [D835H]; test: Inhibition of FLT3 D835H mutant assessed as residual activity at 10 uM relative to control
[21] = target: Ephrin type-A receptor 5 (Homo sapiens) (UniProt P54756); test: Inhibition of EPHA5 assessed as residual activity at 10 uM relative to control; in short: as §1
[22] = system: Epidermal growth factor receptor (Homo sapiens), P00533 [L861Q]; test: Inhibition of EGFR L861Q mutant assessed as residual activity at 10 uM relative to control; format: protein assay; in short: as §1
[23] = target: Myosin light chain kinase, smooth muscle (Homo sapiens) (UniProt Q15746); test: Inhibition of SmMLCK assessed as residual activity at 1 uM
[24] = target: Leucine-rich repeat serine/threonine-protein kinase 2 (Mus musculus) (UniProt Q5S006); test: Inhibition of LRRK2 in Swiss mouse 3T3 cells assessed as inhibition of Ser935 autophosphorylation after 90 mins by immunoblot method; format: cell-based; details: NIH3T3
[25] = target: Mitogen-activated protein kinase 11 (Homo sapiens) (UniProt Q15759); test: Inhibition of p38-beta assessed as residual activity at 10 uM relative to control
Chain of Mitogen-activated protein kinase 11 (Homo sapiens) (Q15759 whole entry): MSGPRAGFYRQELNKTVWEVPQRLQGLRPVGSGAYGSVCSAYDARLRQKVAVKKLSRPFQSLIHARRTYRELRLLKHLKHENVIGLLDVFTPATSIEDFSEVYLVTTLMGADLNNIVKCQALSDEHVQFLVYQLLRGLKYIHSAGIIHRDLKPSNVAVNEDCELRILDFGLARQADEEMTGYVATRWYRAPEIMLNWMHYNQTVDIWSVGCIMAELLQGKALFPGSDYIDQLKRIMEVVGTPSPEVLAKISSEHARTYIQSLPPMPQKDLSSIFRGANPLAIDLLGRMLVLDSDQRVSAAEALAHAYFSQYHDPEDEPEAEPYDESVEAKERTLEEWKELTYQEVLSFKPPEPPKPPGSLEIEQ

[26] = target: Serine/threonine-protein kinase OSR1 (Homo sapiens) (UniProt O95747); test: Inhibition of OSR1 assessed as residual activity at 10 uM relative to control
Chain of Serine/threonine-protein kinase OSR1 (Homo sapiens) (O95747 2-527 limits assumed): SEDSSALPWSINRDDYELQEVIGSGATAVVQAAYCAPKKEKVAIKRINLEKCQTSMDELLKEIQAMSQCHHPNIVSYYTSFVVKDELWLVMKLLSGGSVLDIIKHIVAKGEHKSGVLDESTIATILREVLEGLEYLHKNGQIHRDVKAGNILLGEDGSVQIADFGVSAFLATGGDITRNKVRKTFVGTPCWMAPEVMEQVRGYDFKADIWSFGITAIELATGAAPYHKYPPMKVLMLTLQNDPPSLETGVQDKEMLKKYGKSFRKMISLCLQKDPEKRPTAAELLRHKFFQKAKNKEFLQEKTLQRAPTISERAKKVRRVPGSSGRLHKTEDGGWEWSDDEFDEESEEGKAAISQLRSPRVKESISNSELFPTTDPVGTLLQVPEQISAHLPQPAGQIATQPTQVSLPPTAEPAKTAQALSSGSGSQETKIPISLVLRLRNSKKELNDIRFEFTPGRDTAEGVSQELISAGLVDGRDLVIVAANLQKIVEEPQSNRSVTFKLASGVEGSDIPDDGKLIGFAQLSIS

[27] = target: Mitogen-activated protein kinase kinase kinase 10 (Homo sapiens) (UniProt Q02779); test: Inhibition of MLK2 assessed as residual activity at 10 uM relative to control
[28] = target: Serine/threonine-protein kinase 17B (Homo sapiens) (UniProt O94768); test: Inhibition of DRAK2 assessed as residual activity at 10 uM relative to control
In short: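 Radioactivity-based enzymatic assay of kinase activity, run as part of a 131-kinase profiling panel at the National Centre for Protein Kinase Profiling, Dundee.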

For `O=C(Nc1cccnc1)c1cc(-c2ccnc(F)c2)ccc1OCc1ccccc1`, the Activity [1] was 40%, the Activity [2] was 40% and the Activity [3] was 46%. For the same molecule, the Activity [4] was 70%, the Activity [5] was 63% and the Activity [6] was 69%. It also gave an Activity [7] of 123%, an Activity [8] of 110% and an Activity [9] of 80%. The Activity [10] was 52%, the Activity [11] was 71% and the Activity [12] was 73%. For the same molecule, the Activity [13] was 38%, the Activity [14] was 75% and the inhibition (Mus musculus [15]) was “Active”. For the same molecule, the inhibition (Mus musculus [16]) was “Active”, the Activity [17] was 79% and the Activity [18] was 58%. For the same molecule, the Activity [19] was 120%, the Activity [20] was 13% and the Activity [21] was 48%. The Activity [22] was 65%, the Activity [23] was 32% and the inhibition [24] was “Dose-dependent effect”. For the same molecule, the Activity [25] was 74%, the Activity [26] was 63% and the Activity [27] was 77%. The Activity [28] was 72%.
